In ChEMBL document CHEMBL3351380, “Antioxidant and antimicrobial studies on fused-ring pyrazolones and isoxazolones” (Bioorg Med Chem, 2014):
≈ marks a conversion by molar mass, not a printed value. Calls of active or inactive are those of the source. The calls are words filed in the database; no cut-off is given here.

Assays:
[1] = Antioxidant activity assessed as DPPH radical scavenging activity after 3 hrs by spectrophotometry; assay type: physicochemical
Summary of the method: (§1)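 DPPH (0.51 mM in methanol) was mixed 1:1 by volume with the compound at several concentrations (100, 50, 25 … µg/mL range). Absorbance was read against a control, and % inhibition = (A0−As)/A0 ×100. Readings were taken at 30 min and 3 h, with ascorbic acid as the reference. Triplicate measurements.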

[2] = system: Escherichia coli; assay: Antimicrobial activity against Escherichia coli ATCC 8739 assessed as zone of inhibition at 100 ug/ml by agar well diffusion method; assay type: functional
Summary of the method: (§2)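 For the agar well diffusion screen, samples at 100 µg/mL were made from a stock of 10 mg in 1 mL EtOH diluted 1:1 (v/v) with Mueller-Hinton medium. The zone of inhibition was scored as 5–10 mm poor, 10–15 moderate, 15–20 good and 20–25 very good. Gentamycin and nystatin were the reference drugs. Strains were confirmed at the University of Botswana microbiology laboratory.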

[3] = system: Pseudomonas aeruginosa; assay: Antimicrobial activity against Pseudomonas aeruginosa NCIMB 8295 by agar well diffusion method; assay type: functional
[4] = system: Staphylococcus aureus; assay: Antimicrobial activity against Staphylococcus aureus ATCC 25923 assessed as zone of inhibition at 100 ug/ml by agar well diffusion method; assay type: functional; conditions: for zone of inhibition at 100 µg/mL: read-out: IZ; summary of the method: as §2
[5] = system: Candida albicans; assay: Antifungal activity against Candida albicans assessed as zone of inhibition at 100 ug/ml by agar well diffusion method; assay type: functional; conditions: for zone of inhibition at 100 µg/mL: read-out: IZ; summary of the method: as §2
[6] = system: Escherichia coli; assay: Antimicrobial activity against Escherichia coli ATCC 8739 by agar well diffusion method; assay type: functional
[7] = Metal chelating activity of the compound assessed as formation of iron complex after 20 mins by spectrophotometry; assay type: physicochemical
Summary of the method: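 Fe2+ chelation was measured by disruption of the o-phenanthroline–Fe2+ complex. O-phenanthroline (0.05% in methanol) and FeCl2 (0.1%) were mixed with the sample at various concentrations and held at room temperature for 20 min, then read at 510 nm. EDTA was the standard chelator. % chelation = (Acontrol−Asample)/Acontrol ×100, and IC50 came from plots of % chelation versus concentration. Triplicates.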

[8] = system: Staphylococcus aureus; assay: Antimicrobial activity against Staphylococcus aureus ATCC 25923 by agar well diffusion method; assay type: functional
[9] = system: Bacillus subtilis; assay: Antimicrobial activity against Bacillus subtilis NCIB 3610 by agar well diffusion method; assay type: functional; conditions: subsp. subtilis str. NCIB 3610
[10] = system: Candida albicans; assay: Antifungal activity against Candida albicans by agar well diffusion method; assay type: functional
[11] = system: Bacillus subtilis; assay: Antimicrobial activity against Bacillus subtilis NCIB 3610 assessed as zone of inhibition at 100 ug/ml by agar well diffusion method; assay type: functional; conditions: for Activity: subsp. subtilis str. NCIB 3610; for zone of inhibition at 100 µg/mL: subsp. subtilis str. NCIB 3610, read-out: IZ; summary of the method: as §2
[12] = system: Pseudomonas aeruginosa; assay: Antimicrobial activity against Pseudomonas aeruginosa NCIMB 8295 assessed as zone of inhibition at 100 ug/ml by agar well diffusion method; assay type: functional; summary of the method: as §2
[13] = Antioxidant activity assessed as DPPH radical scavenging activity after 30 mins by spectrophotometry; assay type: physicochemical; summary of the method: as §1
[14] = Antioxidant activity assessed as DPPH radical scavenging activity at 10 ug/ml after 3 hrs by spectrophotometry; assay type: physicochemical

SMILES	IC50 [1] [µg/mL]	Activity [2]	MIC [3]	zone of inhibition at 100 µg/mL [4] [mm]	zone of inhibition at 100 µg/mL [5] [mm]	MIC [6]	IC50 [7] [µg/mL]	MIC [8]	MIC [9]	MIC [10]	Activity [11]	Activity [12]	IC50 [13] [µg/mL]	inhibition (INH) [14] [%]	Activity [4]	Activity [5]	zone of inhibition at 100 µg/mL [11] [mm]	zone of inhibition at 100 µg/mL ([12]; read-out: IZ) [mm]
O=C1NN=C2C=C(c3ccc(O)cc3)CC(c3cccc([N+](=O)[O-])c3)C12 (configuration not stated)	30.23 (≈ 86.5 µM)	inactive	inactive	11	11	inactive	80.91 (≈ 232 µM)	2.5 µg/mL (≈ 7.16 µM)	inactive	2.5 µg/mL (≈ 7.16 µM)	inactive	inactive	55.88 (≈ 160 µM)	> 40				
COc1ccc(C2=CC3=NOC(=O)C3C(c3cccc([N+](=O)[O-])c3)C2)cc1 (configuration not stated)	118.69 (≈ 326 µM)	inactive	inactive			inactive	704.31 (≈ 1930 µM)	inactive	2.5 µg/mL (≈ 6.86 µM)	inactive		inactive	258.75 (≈ 710 µM)		inactive	inactive	12	
CCOC(=O)C1C(=O)C=C(c2ccc(OC)cc2OC)CC1c1cccc([N+](=O)[O-])c1 (configuration not stated)	95.43 (≈ 224 µM)	inactive	inactive			inactive	1006.67 (≈ 2370 µM)	inactive	inactive	inactive	inactive	inactive	195.65 (≈ 460 µM)		inactive	inactive		
CCOC(=O)C1C(=O)C=C(c2ccc(O)cc2)CC1c1cccc([N+](=O)[O-])c1 (configuration not stated)	86.67 (≈ 227 µM)	inactive	inactive		13	inactive	1014 (≈ 2660 µM)	inactive	2.5 µg/mL (≈ 6.56 µM)	2.5 µg/mL (≈ 6.56 µM)		inactive	175 (≈ 459 µM)		inactive		12	
O=C1NN=C2C=C(c3ccc(Br)cc3)CC(c3cccc([N+](=O)[O-])c3)C12 (configuration not stated)	77.89 (≈ 189 µM)	inactive	inactive	13	10	inactive	106.36 (≈ 258 µM)	2.5 µg/mL (≈ 6.06 µM)	2.5 µg/mL (≈ 6.06 µM)	2.5 µg/mL (≈ 6.06 µM)		inactive	103.6 (≈ 251 µM)				13	
O=C1ON=C2C=C(c3ccc(Br)cc3)CC(c3cccc([N+](=O)[O-])c3)C12 (configuration not stated)	218.75 (≈ 529 µM)	inactive	inactive		9	inactive	816.48 (≈ 1980 µM)	inactive	inactive	2.5 µg/mL (≈ 6.05 µM)	inactive	inactive	305.01 (≈ 738 µM)		inactive			
O=C1ON=C2C=C(c3ccccc3)CC(c3cccc([N+](=O)[O-])c3)C12 (configuration not stated)	215.71 (≈ 645 µM)	inactive	2.5 µg/mL (≈ 7.48 µM)		10	inactive	750.45 (≈ 2240 µM)	inactive	inactive	2.5 µg/mL (≈ 7.48 µM)	inactive		312.28 (≈ 934 µM)		inactive			11
